ChEMBL document CHEMBL2176995, “An oral sphingosine 1-phosphate receptor 1 (S1P(1)) antagonist prodrug with efficacy in vivo: discovery, synthesis, and evaluation” (J Med Chem, 2012)
Activity calls are given as the source filed them. No cut-off for these calls is given here.

What was measured:
Rattus norvegicus [1] = assay: Induction of capillary leakage in Lewis rat Evans blue dye lung leakage model at 30 mg/kg, po bid measured 24 hrs after 6 hrs relative to untreated control; format: organism-based; set-up: dose 30 mg/kg, route oral; settings: in vivo
In short: (§1)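 Male Lewis rats were gavaged twice daily with vehicle or 30 mg/kg in 30% PEG200/buffer. Evans blue dye (20 mg/2 mL NaCl/kg iv) was given under anesthesia at 5, 23 or 95 h. One hour later the rats were bled, lungs were perfused with saline, dried at 60 °C for 24 h, weighed, and dye was extracted in formamide (24 h, 37 °C). Thoracic fluid volume was also recorded.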

[2] = Stability in pH 10 buffer assessed as compound remaining measured after 17 hrs by UPLC; format: physicochemical; settings: pH 10, 17 h
In short: (§2)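 The ester was incubated in buffer at pH 7.4 or pH 10. Remaining ester and the hydrolysed carboxylic acid were followed over time by UPLC, at time points out to 82 h.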

Rattus norvegicus [3] = assay: Induction of capillary leakage in Lewis rat Evans blue dye lung leakage model at 30 mg/kg, po bid measured 6 hrs after 6 hrs relative to untreated control; format: organism-based; set-up: dose 30 mg/kg, route oral; settings: in vivo; in short: as §1
[4] = Stability in pH 7.4 buffer assessed as compound hydrolysis measured after 2 hrs by UPLC; format: physicochemical; settings: read-out: Drug degradation; in short: as §2
[5] = Cmax in Lewis rat blood at 30 mg/kg, po administered as single dose measured 8 hrs post dose
Rattus norvegicus [6] = assay: Reduction in peripheral blood lymphocytes in stringent Dark Agouti to Lewis rat heterotopic vascular heart allotransplantation model at 30 mg/kg, po bid coadministered with 10 mg/kg, bid sotrastaurin measured post 50 days post transplant relative to untreated control; format: functional; set-up: scale not given: the % may be the effect or the level left
In short: (§3)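 DA donor hearts were grafted into Lewis recipients. Treatment started 3 days before transplantation: prodrug 30 mg/kg po b.i.d. (PEG200/water, pH 5) alone or with sotrastaurin 10 mg/kg po b.i.d. or everolimus 0.3 mg/kg po q.d. Grafts were followed to rejection or up to 50 days. Allografts were formalin-fixed, cut at 3 μm, stained with H&E and trichrome, and scored for rejection. Lymphocytes were counted weekly before dosing, and body weight was monitored.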

Rattus norvegicus [7] = assay: Increase in allograft survival in stringent Dark Agouti to Lewis rat heterotopic vascular heart allotransplantation model assessed as allograft mean survival time at 30 mg/kg, po bid (reference value: 6 days); format: functional
Rattus norvegicus [8] = assay: Reduction in peripheral blood lymphocytes in Lewis rat assessed as remaining circulating lymphocytes level at 30 mg/kg, po administered as single dose measured 24 hrs post dose by automated hematology analyzer; format: functional
In short: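 Male Lewis rats receive a single oral dose of compound or vehicle, freshly made in 30% PEG200/buffer. Blood (<200 μL) is drawn by sublingual puncture under isoflurane 5% v/v at baseline and later time points. Lymphocytes are counted on an automated hematology analyzer, and each animal's change is expressed as percent of its own pre-treatment baseline.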

Rattus norvegicus [9] = assay: Toxicity in stringent Dark Agouti to Lewis rat heterotopic vascular heart allotransplantation model assessed as incidence of histopathological changes at 30 mg/kg, po bid coadministered with 10 mg/kg, bid sotrastaurin by hematoxylin and eosin staining; format: organism-based; settings: in vivo
In short: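 DA hearts grafted into rat recipients. Test agent 30 mg/kg po b.i.d. (in PEG200/water, pH 5 with 0.1 M HCl) plus the PKC inhibitor 10 mg/kg po b.i.d. (in D-glucose/PEG400/water/0.1 M HCl), started 3 days before transplantation. The study ended at rejection or a set end point. Grafts were formalin-fixed and paraffin-embedded, and 3 μm sections were stained with H&E and trichrome. Acute cellular rejection (0–3R), vasculopathy and fibrosis were scored; lungs were also examined.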

Rattus norvegicus [10] = assay: Reduction in peripheral blood lymphocytes in Lewis rat assessed as remaining circulating lymphocytes level at 30 mg/kg, po, qd for 5 days by automated hematology analyzer; format: functional
In short: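 Male Lewis rats were dosed daily at 30 mg/kg po for 5 days. Blood lymphocytes were counted on an automated hematology analyzer once a day, before the next dose, and expressed relative to the pretreatment baseline.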

Rattus norvegicus [11] = assay: Increase in allograft survival in stringent Dark Agouti to Lewis rat heterotopic vascular heart allotransplantation model assessed as improvement in histological changes at 30 mg/kg, po bid coadministered with 10 mg/kg, bid sotrastaurin by hematoxylin and eosin staining; format: functional, organism-based; in short: as §3
Rattus norvegicus [12] = assay: Toxicity in stringent Dark Agouti to Lewis rat heterotopic vascular heart allotransplantation model assessed as change in body weight at 30 mg/kg, po bid coadministered with 0.3 mg/kg, qd everolimus; format: organism-based; settings: in vivo; in short: as §3
[13] = Stability in pH 7.4 buffer assessed as compound hydrolysis measured after 49 hrs by UPLC; format: physicochemical; settings: read-out: Drug degradation; in short: as §2
[14] = Stability in pH 7.4 buffer assessed as compound hydrolysis measured after 82 hrs by UPLC; format: physicochemical; settings: pH 7.4, 82 h; in short: as §2
Rattus norvegicus [15] = assay: Increase in allograft survival in stringent Dark Agouti to Lewis rat heterotopic vascular heart allotransplantation model assessed as allograft mean survival time at 30 mg/kg, po bid coadministered with 0.3 mg/kg, qd everolimus (reference value: 6 days); format: functional
[16] = Stability in pH 10 buffer assessed as compound remaining measured after 2 hrs by UPLC; format: physicochemical; settings: read-out: Stability; in short: as §2
Rattus norvegicus [17] = assay: Induction of capillary leakage in Lewis rat Evans blue dye lung leakage model assessed as thorax fluid level at 30 mg/kg, po bid measured after 96 hrs relative to untreated control; format: organism-based; set-up: dose 30 mg/kg, route oral; settings: in vivo; in short: as §1
Rattus norvegicus [18] = assay: Toxicity in stringent Dark Agouti to Lewis rat heterotopic vascular heart allotransplantation model assessed as compound tolerance at 30 mg/kg, po bid coadministered with 10 mg/kg, bid sotrastaurin; format: organism-based; settings: in vivo; in short: as §3
Rattus norvegicus [19] = assay: Toxicity in stringent Dark Agouti to Lewis rat heterotopic vascular heart allotransplantation model assessed as compound tolerance at 30 mg/kg, po bid; format: organism-based; set-up: dose 30 mg/kg, route oral; settings: in vivo; in short: as §3
Rattus norvegicus [20] = assay: Induction of capillary leakage in Lewis rat Evans blue dye lung leakage model at 30 mg/kg, po bid measured 96 hrs after 6 hrs relative to untreated control; format: organism-based; set-up: dose 30 mg/kg, route oral; settings: in vivo; in short: as §1
Rattus norvegicus [21] = assay: Induction of capillary leakage in Lewis rat Evans blue dye lung leakage model assessed as thorax fluid level at 30 mg/kg, po bid measured after 6 hrs relative to untreated control; format: organism-based; set-up: dose 30 mg/kg, route oral; settings: in vivo; in short: as §1
Rattus norvegicus [22] = assay: Toxicity in stringent Dark Agouti to Lewis rat heterotopic vascular heart allotransplantation model assessed as change in body weight at 30 mg/kg, po bid; format: organism-based; set-up: dose 30 mg/kg, route oral; settings: in vivo; in short: as §3
[23] = Stability in pH 1 buffer by UPLC; format: physicochemical; settings: read-out: Stability
[24] = Stability in pH 5 buffer by UPLC; format: physicochemical
Blood = assay: Cmax in Lewis rat blood assessed as level of (S)-2-{[3'-(4-Chloro-2,5-dimethylphenylsulfonylamino)-3,5-dimethylbiphenyl-4-carbonyl]methylamino}-4-dimethylaminobutyric Acid Hydrochloride at 30 mg/kg, po administered as single dose measured 8 hrs post dose; settings: in vivo
[25] = Drug level in Lewis rat blood at 30 mg/kg, po administered as single dose measured 0.25 hrs post dose; settings: read-out: Drug uptake
Rattus norvegicus [26] = assay: Induction of capillary leakage in Lewis rat Evans blue dye lung leakage model assessed as thorax fluid level at 30 mg/kg, po bid measured after 24 hrs relative to untreated control; format: organism-based; set-up: dose 30 mg/kg, route oral; settings: in vivo; in short: as §1
Rattus norvegicus [27] = assay: Reduction in peripheral blood lymphocytes in stringent Dark Agouti to Lewis rat heterotopic vascular heart allotransplantation model at 30 mg/kg, po bid coadministered with 0.3 mg/kg, qd everolimus measured post 50 days post transplant relative to untreated control; format: functional; set-up: scale not given: the % may be the effect or the level left; in short: as §3

COC(=O)[C@H](CCN(C)C)N(C)C(=O)c1c(C)cc(-c2cccc(NS(=O)(=O)c3cc(C)c(Cl)cc3C)c2)cc1C
fold change (FC) (Rattus norvegicus [1]): 2.4 | Stability [2]: Unstable | fold change (FC) (Rattus norvegicus [3]): 3 | degraded at 2 h [4]: 9% | Cmax [5]: 364 ng/mL | Activity (Rattus norvegicus [6]): 12% | MST (Rattus norvegicus [7]): 8 days | Activity (Rattus norvegicus [8]): 22% | Activity (Rattus norvegicus [9]): Non-toxic | Activity (Rattus norvegicus [10]): 20% | Activity (Rattus norvegicus [11]): Active | Activity (Rattus norvegicus [12]): Non-toxic | degraded at 49 h [13]: 85% | Stability [14]: Unstable | MST (Rattus norvegicus [15]): >50 days | remaining at 2 h [16]: 52% | Activity (Rattus norvegicus [17]): Non-toxic | Activity (Rattus norvegicus [18]): Non-toxic | Activity (Rattus norvegicus [19]): Non-toxic | fold change (FC) (Rattus norvegicus [20]): 2.2 | Activity (Rattus norvegicus [21]): 1 mL | Activity (Rattus norvegicus [22]): Non-toxic | half-life [23]: > 53 h | Stability [24]: > 53 h | Cmax (Blood): 29 ng/mL | concentration at 0.25 h [25]: 146 ng/mL | Activity (Rattus norvegicus [26]): 2 mL | Activity (Rattus norvegicus [27]): 9%
